HMGR II inh: inhibitors of class II HMG-CoA reductase from Enterococcus faecalis; purified E. faecalis HMGR, NADPH absorbance 340 nm kinetic; inhibition, % at 10 µM; hit rate 0.41% among 190,000; AID 1066;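 active means inhibition above a set limit, the median over all tested compounds plus 3 SD, cut at about 9.5% in these data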;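 further: enzyme runs in reverse so mevalonate oxidation gives rising NADPH absorbance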
EP2 modulator: EP2 receptor (human) modulation; EP2-expressing cells, cAMP HTRF FRET, PGE2 co-stimulation; AID 940; induction, % at 25 µM; hit rate 0.83% among 260,000; P43116;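 active means compounds whose cAMP rise, as percent of the full-agonist control response, exceeds 60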;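 further: rat C6 glioma line stably carrying human EP2 under a CMV promoter; the protocol text gives 20 µM as final concentration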
Target sequence (P43116 whole entry, looked up): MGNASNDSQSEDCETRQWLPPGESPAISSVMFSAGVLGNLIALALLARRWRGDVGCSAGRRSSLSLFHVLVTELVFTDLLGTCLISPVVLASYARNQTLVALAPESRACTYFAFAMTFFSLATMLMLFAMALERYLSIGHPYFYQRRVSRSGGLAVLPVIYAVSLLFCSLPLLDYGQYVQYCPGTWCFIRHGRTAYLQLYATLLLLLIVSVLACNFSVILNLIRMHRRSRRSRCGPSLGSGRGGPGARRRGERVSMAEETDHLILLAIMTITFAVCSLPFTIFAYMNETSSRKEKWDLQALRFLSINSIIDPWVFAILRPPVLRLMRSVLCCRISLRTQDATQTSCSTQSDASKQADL
EP2 antag: blocks the human prostaglandin E2 receptor EP2 | inhibition, % at 25 µM | C6 glioma cells expressing human EP2, cAMP TR-FRET; cells stimulated with saturating PGE2 | hit rate 0.52% among 260,000;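 active means percent inhibition above 40 after rounding to a whole number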;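 further: rat C6 glioma host cells with rolipram phosphodiesterase inhibitor present; the protocol text gives 20 µM as final concentration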
bCat nuc transl: alters nuclear translocation of beta-catenin in HeLa cells. immunofluorescence imaging. nuclear translocation activity, % at 5 µM. hit rate 0.3% among 190,000. AID 1665;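 active means nuclear translocation activity above 50% at 5 µM, with a well cell count of 50 or more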;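 further: per-cell ratio of nuclear to cytoplasmic median beta-catenin stain intensity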
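Test system: human HeLa cell line; Doses: 5 µM primary, 0.02–20 µM confirmation; Incubation: 24 h compound exposure, 37°C; Detection: beta-catenin immunofluorescence imaging with DAPI; Read-out: beta-catenin nuclear/cytoplasmic ratio, % activation.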
MT stabilizer: stabilizes microtubules in HeLa cells. HeLa tubulin immunostaining HCS, 24 h; share of cells brighter than vehicle mean+2SD. % tubulin-high responders, % at 10 µM. AID 2205. hit rate 0.83% among 200,000;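 active means plate Z-score above 3 for both tubulin-high and condensed-nucleus cell shares, with cell loss under 80%, at 10 µM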;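 further: anti alpha tubulin signal scored within the nucleus-defined area of each cell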
TbHK1 inh: T. brucei hexokinase 1 inhibition | inhibition, % at 10 µM | hit rate 0.11% among 220,000 | AID 1430 | recombinant TbHK1, G6PDH-coupled NADH A340;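 active means inhibition of 50% or more in the single-dose primary screen; inactive means inhibition below 50%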
Numbers stand for hits; i = inactive; nt = no result given; ! = a repeat was not active. A selection: hits, their analogues and other compounds. The true share with any hit is near 2.4%.

SMILES | HMGR II inh | EP2 modulator | EP2 antag | bCat nuc transl | MT stabilizer | TbHK1 inh
O=c1[nH]c2cc3c(cc2cc1CN(Cc1cccnc1)S(=O)(=O)c1ccc(F)cc1)OCCO3 | nt | i | i | nt | nt | nt
CC1CCN(CC(=O)NCCN2CCC(O)(c3ccc(F)cc3)CC2)CC1 | nt | i | i | nt | nt | nt
Fc1ccccc1-c1nc(-c2ccc(Cl)cc2)no1 | nt | nt | i | nt | i | i
C=CCn1c(=S)[nH]c2scc(-c3ccc(C)o3)c2c1=O | i | i | i | i | i | i
CCOC(=O)c1cc(C(=O)c2cccs2)n2ccc(C(C)=O)cc12 | i | 64 | i | nt | i | i
O=C(COc1ccc2ccccc2c1)NNC(=O)Cc1ccccc1 | i | i | 63 | i | i | i
CCCc1[nH]n(-c2ccc(F)cc2)c(=O)c1C=Nc1cccc(F)c1 | i | i | i | i | 17.0 | i
COc1ccc2c(Cl)c(C(=O)N/N=C/c3ccc4c(c3)OCO4)sc2c1 | i | i | i | i | i | i
Cc1ccc2[nH]c(=O)c(C(c3nnnn3C(C)(C)C)N3CCN(C4CCCCC4)CC3)cc2c1 (stereo not given) | nt | i | i | nt | nt | nt
C[C@@H]1c2ccccc2Cn2cc3c(c21)C(=O)c1cccc(OP(=O)(O)OCc2ccccc2)c1C3=O | nt | i | 42 | nt | nt | nt
CC(=O)Oc1ccc(C(=O)Nc2nnc(C(C)C)s2)cc1 | nt | i | i | nt | nt | nt
COc1ccc(C(=O)Sc2nc3ccccc3o2)cc1 | nt | i | i | nt | nt | nt
N#Cc1c(C(F)(F)F)cc(-c2cccs2)nc1SCc1cccnc1 | i | i | i | nt | 42.1 | i
Cc1nn2c(=O)cc(COC(=O)c3ccc(S(=O)(=O)N4CCCCC4)cc3)nc2s1 | i | i | nt | nt | 15.4 | i
Cc1ccc(-c2nn(C(C)(C)C)c3ncnc(NS(=O)(=O)c4ccc([N+](=O)[O-])cc4)c23)cc1 | i | 61.5 | i | i | i | i
COc1ccc(NC(=O)C2CCCCN2)cc1OC (stereo not given) | nt | i | i | nt | nt | nt
CCCCOCCCNC(=O)c1ccc(OCC)cc1 | 10.3 | i | i | nt | i | i
CCOc1ccc(-c2nnn(CC(=O)c3cc(OC)ccc3OC)n2)cc1 | i | i | i | i | 50 | i
CC1=CC(C)(C)N(C(=O)CSc2nnc(N)s2)c2cc(C)c(C)cc21 | i | 62 | i | nt | i | i
CCOc1ccc(NC(=O)Cn2sc3nc(C)cc(C)c3c2=O)cc1 | nt | i | 122 | i | nt | i
CCCCCOc1ccc(C(=O)NCC(=O)NCC(=O)OCC)cc1 | i | i | i | i | 36.0 | i
COc1cc(C(=O)Nc2ccc(N(C)C)cc2)cc(OC)c1OC | i | i | i | i | 26 | i
Cc1cc2c(o1)c1cnn(CC(=O)N3CCCC3)c(=O)c1n2C(C)C | nt | i | nt | nt | nt | nt
CSc1ccc(NC(=O)N2CC=C(n3c(=O)[nH]c4ccccc43)CC2)cc1 | i | i | i | i | 31.2 | i
COc1cccc(OC)c1NC(=O)C1CCCN(c2ncccn2)C1 (stereo not given) | nt | i | i | nt | nt | nt
SMILES | HMGR II inh | EP2 modulator | EP2 antag | bCat nuc transl | MT stabilizer | TbHK1 inh
O=C(N/N=C/C(Br)=C\c1ccccc1)c1n[nH]c2c1CCC2 | i | i | nt | nt | 15 | i
CN(C(=O)CSc1nc(-c2ccco2)cc(C(F)(F)F)n1)C1CCCCC1 | nt | i | i | nt | nt | nt
O=C(CSc1nnc(-c2ccco2)n1Cc1ccco1)c1ccc(F)cc1 | nt | i | i | nt | nt | nt
Cn1cccc1C(=O)OCC(=O)N1CC(=O)Nc2ccccc21 | 11 | i | i | i | i | i
Cc1ccc(-c2cc(-c3ccc4c(c3)OCO4)c(C#N)c(N)n2)o1 | i | i | i | i | 59 | i
Cc1ccc2[nH]c(=O)c(CN(CCO)S(=O)(=O)c3ccc4c(c3)OCCO4)cc2c1 | nt | i | i | nt | nt | nt
COCCCn1c(SCc2nnc(-c3ccc(OC)c(OC)c3)o2)nnc1-c1ccncc1 | 9.9 | i | i | i | i | i
COc1cccc(CC(=O)NCCn2nc(-c3cccs3)ccc2=O)c1 | nt | i | i | nt | nt | nt
Cc1ccc(NC(=O)c2ccc(Cl)cc2[N+](=O)[O-])nc1 | i | i | i | i | 36 | i
Cc1ccccc1OCC(=O)NNC(=O)Nc1ccc(Cl)cc1 | i | i | i | 75.7 | i | i
Cc1ccc2c(c1)c(C)c(C(=O)NCc1nc(-c3ccccc3)no1)n2C | nt | i | i | nt | nt | nt
COc1ccc(-c2ccnc(-c3ccc(O)cc3)n2)cc1 | i | i | i | 64 | i | i
CC(=O)O[C@H]1C(=O)[C@@]2(C)[C@H]([C@H](OC(=O)c3ccccc3)[C@]3(O)C[C@H](OC(=O)[C@H](O)C(NC(=O)c4ccccc4)c4ccccc4)C(C)=C1C3(C)C)[C@]1(OC(C)=O)CO[C@@H]1C[C@@H]2O (stereo not given in full) | nt | i | i | 69 | nt | i
COc1ccc(-c2nnn(CC#N)n2)cc1OC | i | i | i | i | i | i
Cc1cccn2c(=O)c(C=NCc3ccco3)c(Nc3ccc(SC(F)F)cc3)nc12 | i | i | i | i | i | i
O=C(CN1CCN(S(=O)(=O)c2ccccc2Cl)CC1)NC1CCCCC1 | nt | i | i | nt | nt | nt
CNc1cccc2c1C(=O)c1ccccc1C2=O | i | i | i | i | i | i
COCC(C)n1c(C)cc(C(=O)CSc2nc3ccccc3c(=O)[nH]2)c1C (stereo not given) | i | 62.0 | i | i | i | i
C=C(C)CSc1nc2c(c(=O)n(C)c(=O)n2C)n1Cc1ccc(Cl)cc1 | nt | 61 | i | nt | nt | nt
CCn1cc(S(=O)(=O)N2CCCC(COc3ccccc3OC)C2)c(C)n1 (stereo not given) | nt | i | i | nt | nt | nt
Cc1nc2c([nH]1)C1(CCN(Cc3ccccc3)CC1)C(C#N)=C(N)O2 | 17 | i | i | nt | i | i
COc1cc2cc(CN(Cc3ccco3)S(=O)(=O)c3ccc(C)cc3)c(=O)[nH]c2cc1OC | nt | i | i | nt | nt | nt

From PubChem BioAssay
